What was measured:
Assay type in all cases: functional
[1] = system: Staphylococcus aureus; experiment: Antibacterial activity against penicillin-resistant Staphylococcus aureus assessed as inhibition of bacterial growth measured by broth microdilution method; conditions: time 24 hrs
Procedure, shortened: (§1)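 Broth microdilution MIC. A 0.5 McFarland suspension was diluted 10-fold and added at 1.5 × 10⁷ cfu/mL to 2-fold dilutions (0.125–64) in Mueller Hinton broth. Incubated aerobically 24 h at 37 °C. MIC was the lowest concentration with no visible turbidity.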

[2] = system: Staphylococcus epidermidis; experiment: Antibacterial activity against penicillin-resistant Staphylococcus epidermidis assessed as inhibition of bacterial growth measured by broth microdilution method; conditions: time 24 hrs
[3] = system: Bacillus subtilis; experiment: Antibacterial activity against penicillin-susceptible Bacillus subtilis ATCC 9372 assessed as bacterial growth inhibition incubated for 24 hrs by CLSI protocol based broth microdilution method
[4] = system: Bacillus pumilus; experiment: Antibacterial activity against penicillin-susceptible Bacillus pumilus CMCC 63202 assessed as bacterial growth inhibition by broth dilution method; conditions: time 24 hrs
Procedure, shortened: (§2)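 Broth microdilution in Mueller Hinton broth. A 0.5 McFarland suspension was diluted tenfold, giving an inoculum of 1.5 × 10⁷ cfu/mL. This was added to 2-fold serial compound dilutions from […]. Plates were incubated aerobically at 37 °C for 24 h. MIC was the lowest concentration with no visible turbidity.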

[5] = system: Staphylococcus aureus; experiment: Antibacterial activity against erythromycin-susceptible Staphylococcus aureus ATCC 25923 assessed as bacterial growth inhibition incubated for 24 hrs by CLSI protocol based broth microdilution method
[6] = system: Streptococcus pyogenes; experiment: Antibacterial activity against erythromycin-susceptible Streptococcus pyogenes clinical isolate 1 assessed as bacterial growth inhibition incubated for 24 hrs by CLSI protocol based broth microdilution method
[7] = system: Pseudomonas aeruginosa; experiment: Antibacterial activity against penicillin-susceptible Pseudomonas aeruginosa ATCC27853 assessed as bacterial growth inhibition incubated for 24 hrs by CLSI protocol based broth microdilution method
[8] = system: Escherichia coli; experiment: Antibacterial activity against penicillin-susceptible Escherichia coli ATCC 25922 assessed as inhibition of bacterial growth measured by broth microdilution method; conditions: time 24 hrs; procedure, shortened: as §2
[9] = system: Staphylococcus aureus; experiment: Antibacterial activity against methicillin-resistant Staphylococcus aureus ATCC 43300 assessed as inhibition of bacterial growth by broth microdilution method; conditions: time 24 hrs; procedure, shortened: as §1
[10] = system: Staphylococcus aureus; experiment: Antibacterial activity against Staphylococcus aureus assessed as inhibition of bacterial growth measured by broth microdilution method; conditions: time 24 hrs; procedure, shortened: as §2
[11] = system: Streptococcus pyogenes; experiment: Antibacterial activity against erythromycin-resistant Streptococcus pyogenes 2 assessed as bacterial growth inhibition incubated for 24 hrs by CLSI protocol based broth microdilution method

Compound	MIC [1]	MIC [2]	MIC [3]	MIC [4]	MIC [5]	MIC [6]	MIC [7]	MIC [8]	MIC [9]	MIC [10]	MIC [11]
O=C(O)c1cn(C2CC2)c2cc(N3CCNCC3)c(F)cc2c1=O [CIPROFLOXACIN]	> 64 µg/mL	> 64 µg/mL	–	–	–	–	–	–	–	–	–
C[n+]1c2ccccc2c(-c2ccc(C=O)cc2)c2ccccc21.[I-]	–	> 64 µg/mL	> 64 µg/mL	> 64 µg/mL	64 µg/mL	64 µg/mL	> 64 µg/mL	> 64 µg/mL	> 64 µg/mL	> 64 µg/mL	> 64 µg/mL
C[n+]1c2ccccc2c(NC2CC2)c2ccccc21.[Cl-]	–	> 64 µg/mL	> 64 µg/mL	> 64 µg/mL	> 64 µg/mL	> 64 µg/mL	> 64 µg/mL	> 64 µg/mL	> 64 µg/mL	> 64 µg/mL	64 µg/mL
C[n+]1c2ccccc2c(NC2CCCCC2)c2ccccc21.[Cl-]	–	> 64 µg/mL	32 µg/mL	> 64 µg/mL	> 64 µg/mL	> 64 µg/mL	> 64 µg/mL	> 64 µg/mL	> 64 µg/mL	> 64 µg/mL	64 µg/mL
Cc1ccc(Nc2c3ccccc3[n+](C)c3ccccc23)c(C)c1.[Cl-]	–	> 64 µg/mL	> 64 µg/mL	> 64 µg/mL	> 64 µg/mL	> 64 µg/mL	> 64 µg/mL	> 64 µg/mL	> 64 µg/mL	> 64 µg/mL	> 64 µg/mL
C[n+]1c2ccccc2c(Nc2ccc(Cl)cc2Cl)c2ccccc21.[Cl-]	–	> 64 µg/mL	> 64 µg/mL	> 64 µg/mL	> 64 µg/mL	> 64 µg/mL	> 64 µg/mL	> 64 µg/mL	> 64 µg/mL	> 64 µg/mL	> 64 µg/mL
CCc1ccccc1Nc1c2ccccc2[n+](C)c2ccccc12.[Cl-]	–	> 64 µg/mL	> 64 µg/mL	> 64 µg/mL	> 64 µg/mL	> 64 µg/mL	> 64 µg/mL	> 64 µg/mL	> 64 µg/mL	> 64 µg/mL	> 64 µg/mL
CCCNc1c2ccccc2[n+](C)c2ccccc12.[Cl-]	–	64 µg/mL	> 64 µg/mL	> 64 µg/mL	> 64 µg/mL	32 µg/mL	> 64 µg/mL	> 64 µg/mL	> 64 µg/mL	> 64 µg/mL	64 µg/mL
C[n+]1c2ccccc2c(Nc2ccc(F)cc2F)c2ccccc21.[Cl-]	–	> 64 µg/mL	> 64 µg/mL	> 64 µg/mL	> 64 µg/mL	> 64 µg/mL	> 64 µg/mL	> 64 µg/mL	> 64 µg/mL	> 64 µg/mL	> 64 µg/mL
C[n+]1c2ccccc2c(Nc2ccccc2C(F)(F)F)c2ccccc21.[Cl-]	–	> 64 µg/mL	> 64 µg/mL	> 64 µg/mL	> 64 µg/mL	> 64 µg/mL	> 64 µg/mL	> 64 µg/mL	> 64 µg/mL	> 64 µg/mL	> 64 µg/mL
C[n+]1c2ccccc2c(Nc2ccccc2)c2ccccc21.[Cl-]	–	> 64 µg/mL	> 64 µg/mL	> 64 µg/mL	> 64 µg/mL	> 64 µg/mL	> 64 µg/mL	> 64 µg/mL	> 64 µg/mL	> 64 µg/mL	> 64 µg/mL
COc1ccccc1Nc1c2ccccc2[n+](C)c2ccccc12.[Cl-]	–	> 64 µg/mL	> 64 µg/mL	> 64 µg/mL	> 64 µg/mL	> 64 µg/mL	> 64 µg/mL	> 64 µg/mL	> 64 µg/mL	> 64 µg/mL	> 64 µg/mL
C[n+]1c2ccccc2c(Nc2ccccc2-c2ccccc2)c2ccccc21.[Cl-]	–	> 64 µg/mL	> 64 µg/mL	> 64 µg/mL	> 64 µg/mL	> 64 µg/mL	> 64 µg/mL	> 64 µg/mL	> 64 µg/mL	> 64 µg/mL	> 64 µg/mL
C[n+]1c2ccccc2c(Nc2ncccn2)c2ccccc21.[Cl-]	–	> 64 µg/mL	> 64 µg/mL	> 64 µg/mL	> 64 µg/mL	> 64 µg/mL	> 64 µg/mL	> 64 µg/mL	> 64 µg/mL	> 64 µg/mL	> 64 µg/mL

— ChEMBL document CHEMBL4837210 (Eur J Med Chem, 2021)
